Laboratory results reported in PubChem BioAssay.
The source made the active and inactive calls.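 The calls were made as follows, unless noted: active = NADPH fluorescence slope more negative than the mean of all samples by about 3 SD, 99.7% confidence; inactive = the rest.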

What was measured:
[1] = inhibitors of TNFa-induced NFkB p65 translocation, primary screen, imaging, HUVEC, MLSMR starter and 10KST1 sets (AID 438;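 active = inhibition above 20% together with a positive visual image hit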;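 also: compound added about 3h40 before a 20 min TNFalpha stimulation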;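 as to inhibition: signal is the nuclear over cytoplasmic p65 intensity ratio per well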); conditions: HUVEC TNFa-induced p65 nuclear translocation; cell count: measured here: nuclei count (cytotoxicity indicator), at 2.08 µM; inhibition: at 2 µM, stronger effect = higher value, 0% TNFa-plus-vehicle, 100% no-TNFa wells
[2] = reduction of polyQ htt aggregates in cells – imaging, exon1htt(103Q)mCFP cells, high-content imaging, primary screen (AID 483;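 active = visual image review flags a hit and inhibition of aggregation exceeds 20%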;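 also: compound exposure lasted 3 days before fixation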;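 as to nuclei count: percent of the per-plate median nuclei count of sample wells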); conditions: exon1htt(103Q)mCFP cell line, aggregate imaging, at 2 µM; inhibition of aggregation: stronger effect = higher value; nuclei count: measured here: cell count, toxicity
[3] = endothelial E-selectin expression blockers – imaging, HUVEC, immunofluorescence, MLSMR starter and 10KST1 sets, primary screen (AID 487;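 active = visually confirmed hit in the image check and inhibition above 20%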;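 as to inhibition: signal is fraction of cell area covered by stained E-selectin grains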;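 as to nuclei count: 100% = median nuclei count of all wells on the same plate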); conditions: HUVEC TNFalpha-induced E-selectin immunofluorescence imaging, at 2 µM; inhibition: stronger effect = higher value; nuclei count: measured here: cell number, toxicity
[4] = target: Voltage-gated potassium channel subunit beta-2 (Rattus norvegicus) (UniProt P62483); experiment: inhibitors of rat Kvbeta2 reductase activity – biochemical, NADPH fluorescence, primary screen (AID 622;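 active = fluorescence slope higher than the sample average by over 3 SD, cut at about -0.22 in these data, passing the limit was not always enough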;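 also: slope of raw intensity against log time taken from 70 to 1610 s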); conditions: recombinant KvBeta, 4-cyanobenzaldehyde reduction, at 10 µM, stronger effect = higher value
Voltage-gated potassium channel subunit beta-2 (Rattus norvegicus), sequence (P62483 whole entry, looked up): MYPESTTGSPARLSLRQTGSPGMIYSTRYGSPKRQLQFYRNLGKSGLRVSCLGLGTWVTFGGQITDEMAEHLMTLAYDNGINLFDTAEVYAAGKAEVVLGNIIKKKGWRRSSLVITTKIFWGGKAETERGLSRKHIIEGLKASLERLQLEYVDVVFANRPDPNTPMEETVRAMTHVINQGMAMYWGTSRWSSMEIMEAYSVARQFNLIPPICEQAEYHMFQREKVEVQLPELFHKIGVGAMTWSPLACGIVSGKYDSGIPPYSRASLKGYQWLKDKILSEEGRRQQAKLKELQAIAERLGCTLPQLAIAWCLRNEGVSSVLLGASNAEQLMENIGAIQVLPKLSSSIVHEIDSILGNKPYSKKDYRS

[5] = target: Voltage-gated potassium channel subunit beta-2 (Rattus norvegicus) (UniProt P62483); experiment: enhancers of rat Kvbeta2 NADPH turnover – biochemical, NADPH fluorescence, primary screen (AID 623); conditions: Recombinant KvBeta, NADPH fluorescence decrease slope, 10 min; at 10 µM; stronger effect = lower value;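 also: fluorescence intensity change per second fitted from 20 to 320 s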
[6] = target: Muscarinic acetylcholine receptor M4 (Homo sapiens) (UniProt P08173); experiment: M4-linked GIRK flux change, two-sided – cell-based, HEK293 M4/GIRK, thallium flux, BTC-AM, M4 allosteric agonist project, primary screen (AID 625;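 active = fluorescence slope after compound addition differing from the mean of all tested samples at 99.7% confidence, mostly higher but some lower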;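 also: thallium influx through GIRK channels coupled to M4 in HEK293 cells with BTC-AM dye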); conditions: at 10 µM, actives lie on both sides
Muscarinic acetylcholine receptor M4 (Homo sapiens), sequence (P08173 whole entry, looked up): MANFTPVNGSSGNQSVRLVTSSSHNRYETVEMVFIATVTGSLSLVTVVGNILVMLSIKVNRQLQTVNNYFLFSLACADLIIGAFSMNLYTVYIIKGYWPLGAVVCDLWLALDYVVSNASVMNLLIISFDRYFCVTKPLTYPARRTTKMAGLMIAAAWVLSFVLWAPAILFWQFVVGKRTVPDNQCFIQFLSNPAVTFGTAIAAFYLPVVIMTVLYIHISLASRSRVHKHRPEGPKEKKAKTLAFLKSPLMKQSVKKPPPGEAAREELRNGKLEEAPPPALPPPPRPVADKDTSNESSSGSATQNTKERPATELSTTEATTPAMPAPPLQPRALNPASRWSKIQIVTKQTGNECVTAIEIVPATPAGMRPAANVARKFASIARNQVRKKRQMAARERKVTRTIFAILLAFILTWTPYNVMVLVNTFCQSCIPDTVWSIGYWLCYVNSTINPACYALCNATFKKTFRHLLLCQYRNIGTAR
How it was run: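 assay system = HEK293 cells with M4 receptor and GIRK channels | medium = pH 7.3 thallium assay buffer | doses = 10 µM final, single point | timing = cells overnight at 37 °C, BTC-AM loading 1 h, reads 2 min total | signal = BTC-AM fluorescence, 1 Hz kinetic reads | read-out = post-addition slope, 15–24 s, of baseline-normalized fluorescence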

[7] = blockers of RIG-like receptor reporter activation – cell-based, Sendai virus stimulus, luciferase, 10K MLSCN set, TLR/RLR signaling modifier project, primary screen (AID 602276;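 active = inhibition at or above 50% at 10 µM; inactive = inhibition below 50%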;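 also: firefly luciferase from ISG56 promoter only with Renilla not read in this screen; 0% = Sendai virus plus DMSO and 100% = medium plus DMSO without virus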); conditions: HEK293 RL24 IRF3 luciferase reporter, at 10 µM, stronger effect = higher value
[8] = TLR3 IRF3 reporter activation blockers – cell-based, poly I:C stimulus, luciferase, 10K MLSCN set, primary screen (AID 602277;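 active = inhibition of the reporter signal at or above 50%; inactive = inhibition below 50%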); conditions: HEK293-TLR3 RL24 IRF3 luciferase reporter, at 10 µM, stronger effect = higher value

Row | Structure (SMILES) | cell count [1] | inhibition [1] | inhibition of aggregation [2] | nuclei count [2] [%] | inhibition [3] | nuclei count [3] [%] | fluorescence slope [4] | NADPH fluorescence slope [5] | fluorescence slope [6] | inhibition [7] | inhibition [8]
1 | CCCCNS(=O)(=O)c1ccc(OC)c2ncccc12 | 568 | 4.1% (inactive) | 16.3% (inactive) | 115 | -1.9% (inactive) | 93 | -0.337 (inactive) | -4.1e-05 (inactive) | 0.00627 (inactive) | -12.5% (inactive) | -11.5% (inactive)
2 | Cc1nc2c(=O)oc3ccccc3c2n1-c1ccccc1 | 579 | 2.9% (inactive) | 30.6% (inactive) | 90.3 | 33% (inactive) | 30.7 | -0.519 (inactive) | -3.7e-05 (inactive) | 0.0052 (inactive) | 12.7% (inactive) | 23.7% (inactive)
3 | COC(=O)c1ccccc1NC(=O)Cn1c(-c2nonc2N)nc2ccccc21 | 363 | 5.8% (inactive) | -2.5% (inactive) | 1.9 | -162% (inactive) | 102 | -0.537 (inactive) | -5.1e-05 (inactive) | 0.00504 (inactive) | 47.8% (inactive) | 30% (inactive)
4 | COc1ccc(CN2C(=O)c3cccnc3C2Nc2cc(Cl)ccc2OC)cc1 (stereo unspecified) | 482 | 3% (inactive) | 0.1% (inactive) | 105 | -26.9% (inactive) | 112 | -0.445 (inactive) | 0.00011 (inactive) | 0.00665 (inactive) | -6.43% (inactive) | -6.33% (inactive)
5 | Cc1cccc(-n2ncc3c(NCc4ccccn4)ncnc32)c1 | 351 | -16.8% (inactive) | 4.2% (inactive) | 101 | 0.4% (inactive) | 122 | -0.592 (inactive) | -4.2e-05 (inactive) | 0.00598 (inactive) | -33.2% (inactive) | -129% (inactive)
6 | O=C(CSc1nc(-c2ccc(F)cc2)cs1)N1CCOCC1 | 311 | 9.3% (inactive) | 20.5% (inactive) | 95.1 | -45.8% (inactive) | 93.6 | -0.462 (inactive) | 2.4e-05 (inactive) | 0.00525 (inactive) | -23.2% (inactive) | -106% (inactive)
7 | Cc1nc(SCC(=O)Nc2ccccc2C(F)(F)F)c2c(=O)n(C)c(=O)n(C)c2n1 | 414 | -4.7% (inactive) | 1.1% (inactive) | 120 | -111% (inactive) | 121 | -0.447 (inactive) | 8.7e-05 (inactive) | 0.0097 (inactive) | 7.4% (inactive) | 13.5% (inactive)
8 | CCCc1cc(=O)n2[nH]c(-c3ccc(Br)cc3)cc2n1 | 320 | 1.7% (inactive) | -4.6% (inactive) | 98.8 | -27.5% (inactive) | 119 | -0.473 (inactive) | -2.2e-05 (inactive) | 0.00575 (inactive) | -22.4% (inactive) | -15.4% (inactive)
9 | CCC(=O)Nc1ccc(NC(=O)CSc2nnnn2C(C)C)cc1 | 667 | -8.1% (inactive) | -6% (inactive) | 74.9 | -74.4% (inactive) | 129 | -0.461 (inactive) | -4.3e-05 (inactive) | 0.00465 (inactive) | 14.9% (inactive) | 16.2% (inactive)
10 | COc1ccc(C2CC(=O)c3c(C)nc(N4CCN(c5ccccc5)CC4)nc3C2)cc1 (stereo unspecified) | 598 | 5.6% (inactive) | -5.3% (inactive) | 109 | 29.4% (inactive) | 108 | -0.574 (inactive) | -4.7e-05 (inactive) | 0.00457 (inactive) | 8.81% (inactive) | -8.5% (inactive)
11 | O=C(NCc1ccccn1)Nc1ccc2c(c1)OCO2 | 415 | -12.8% (inactive) | -6.8% (inactive) | 100 | 3.1% (inactive) | 92.3 | -0.459 (inactive) | -1.3e-06 (inactive) | 0.00592 (inactive) | 10.3% (inactive) | 99.1% (active)
12 | CCSC1=NCN(CCCC(=O)O)CN1 | 645 | 10.1% (inactive) | 5.8% (inactive) | 106 | -81.7% (inactive) | 125 | -0.558 (inactive) | -4e-05 (inactive) | 0.00489 (inactive) | 12.3% (inactive) | 10.3% (inactive)
13 | Nc1cc(C(=O)O)ccc1Nc1ccc(F)c(F)c1 | 693 | -22.9% (inactive) | -0.6% (inactive) | 124 | 6.9% (inactive) | 96.9 | -0.44 (inactive) | 0.000103 (inactive) | 0.00669 (inactive) | -5.42% (inactive) | -4.51% (inactive)
14 | COc1cccc(Nc2nc(=O)[nH]nc2C)c1 | 372 | -0.7% (inactive) | -14.2% (inactive) | 106 | -23.9% (inactive) | 103 | -0.572 (inactive) | -4.1e-05 (inactive) | 0.00575 (inactive) | 16.9% (inactive) | 22.7% (inactive)
15 | O=S(=O)(c1ccc(Br)s1)N1CCCCC1 | 479 | -1.6% (inactive) | -18.8% (inactive) | 100 | 0.6% (inactive) | 106 | -0.615 (inactive) | 4.4e-05 (inactive) | 0.00346 (inactive) | 5.16% (inactive) | 9.33% (inactive)
16 | CCOC(=O)C1=C(C)N(C)C(C)=C(C(=O)OCC)C1c1cccnc1 | 366 | -5.2% (inactive) | -14.4% (inactive) | 93.8 | -55.9% (inactive) | 115 | -0.5 (inactive) | -2.2e-05 (inactive) | 0.00631 (inactive) | -2.74% (inactive) | 6.76% (inactive)
17 | O=c1[nH]c2ccccc2nc1NCCN1CCOCC1 | 404 | -26.6% (inactive) | -31.4% (inactive) | 98.9 | -80.4% (inactive) | 134 | -0.553 (inactive) | -6.2e-05 (inactive) | 0.00364 (inactive) | 8.81% (inactive) | 1.66% (inactive)
18 | CCOCCn1cnc2sc(C(=O)Nc3nc(C)c(C(=O)OCC)s3)c(C)c2c1=O | 785 | -3.7% (inactive) | 2.9% (inactive) | 121 | -9.6% (inactive) | 105 | -0.26 (inactive) | 4.1e-06 (inactive) | 0.0063 (inactive) | 11.8% (inactive) | -0.0117% (inactive)
19 | CCCc1cn(S(=O)(=O)c2ccc(OC)cc2OC)nc1N | 364 | -8.7% (inactive) | 7.3% (inactive) | 100 | -38.9% (inactive) | 119 | -0.537 (inactive) | -3.9e-05 (inactive) | 0.00411 (inactive) | -0.283% (inactive) | 5.1% (inactive)
20 | COc1ccc2c(-c3cccnc3)cc(=O)[nH]c2c1 | 363 | 4.3% (inactive) | -5.5% (inactive) | 84.5 | 36.3% (inactive) | 79.4 | -0.39 (inactive) | -9.1e-05 (inactive) | 0.00553 (inactive) | 13.4% (inactive) | 26.1% (inactive)
21 | CCOC(=O)c1c(C)oc2ccc(OCC(=O)N(CC)CC)cc12 | 422 | -1.7% (inactive) | -2.3% (inactive) | 95.5 | -63% (inactive) | 104 | -0.449 (inactive) | -1.9e-05 (inactive) | 0.00589 (inactive) | 8.2% (inactive) | 7.27% (inactive)
22 | O=C(CCNC(=O)Cn1ccc2ccccc2c1=O)NCCN1CCc2ccccc2C1 | 337 | 0.5% (inactive) | 16.2% (inactive) | 77.2 | -26.8% (inactive) | 111 | -0.474 (inactive) | -0.000226 (inactive) | 0.00569 (inactive) | -3.36% (inactive) | 11.4% (inactive)
23 | N#Cc1c(NC(=O)CSc2nnnn2C2CCCC2)sc2c1CCCC2 | 527 | -1.8% (inactive) | -3.6% (inactive) | 114 | 36.6% (inactive) | 109 | -0.392 (inactive) | 2.8e-05 (inactive) | 0.00642 (inactive) | 11% (inactive) | 26.3% (inactive)
24 | Cc1c(C(=O)NCc2ccccn2)oc2ccccc12 | 328 | -4.1% (inactive) | -3.8% (inactive) | 86 | 44.5% (inactive) | 49.4 | -0.514 (inactive) | 8.6e-06 (inactive) | 0.00478 (inactive) | -29.5% (inactive) | -79.6% (inactive)
25 | CCN(CC)C(=O)CSc1nc2ccccc2c(=O)n1CCC(=O)NCc1ccc(F)cc1 | 471 | -6.6% (inactive) | 15.2% (inactive) | 108 | -22% (inactive) | 112 | -0.516 (inactive) | 5.1e-05 (inactive) | 0.00599 (inactive) | -10.2% (inactive) | -7.71% (inactive)
26 | Cc1nn(Cc2ccccc2)c(C)c1NC(=O)CCC(=O)O | 667 | 23.6% (active) | -6.6% (inactive) | 112 | 17.9% (inactive) | 105 | -0.49 (inactive) | 1.1e-05 (inactive) | 0.00488 (inactive) | -5.04% (inactive) | -12.9% (inactive)
